From ChEMBL document CHEMBL1250436, “Evaluation of N-substitution in 6,7-benzomorphan compounds” (Bioorg Med Chem, 2010)

Key:
[1] = target: Mu-type opioid receptor (Rattus norvegicus, UniProt P33535); test: Displacement of [3H]DAMGO from Sprague-Dawley rat mu opioid receptor by liquid scintillation counting
[2] = Selectivity ratio of Ki for kappa opioid receptor in guinea pig cerebella to Ki for mu opioid receptor in Sprague-Dawley rat brain
[3] = target: Delta-type opioid receptor (Rattus norvegicus, UniProt P33533); test: Displacement of [3H]DPDPE from Sprague-Dawley rat delta opioid receptor by liquid scintillation counting
Chain of Delta-type opioid receptor (Rattus norvegicus, UniProt P33533) (P33533 whole entry): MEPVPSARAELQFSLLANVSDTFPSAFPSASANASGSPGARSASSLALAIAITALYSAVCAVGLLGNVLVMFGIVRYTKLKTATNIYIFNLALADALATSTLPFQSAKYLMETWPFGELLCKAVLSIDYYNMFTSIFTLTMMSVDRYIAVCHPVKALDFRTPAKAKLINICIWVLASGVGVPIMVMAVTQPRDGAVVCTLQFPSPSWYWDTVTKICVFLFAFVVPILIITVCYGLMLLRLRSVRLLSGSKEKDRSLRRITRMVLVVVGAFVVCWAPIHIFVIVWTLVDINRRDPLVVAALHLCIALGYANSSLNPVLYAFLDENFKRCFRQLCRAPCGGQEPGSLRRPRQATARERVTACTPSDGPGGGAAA

[4] = target: Kappa-type opioid receptor (Cavia porcellus, UniProt P41144); test: Displacement of [3H]U69593 from […] kappa opioid receptor in guinea pig cerebella by liquid scintillation counting
Chain of Kappa-type opioid receptor (P41144 whole entry): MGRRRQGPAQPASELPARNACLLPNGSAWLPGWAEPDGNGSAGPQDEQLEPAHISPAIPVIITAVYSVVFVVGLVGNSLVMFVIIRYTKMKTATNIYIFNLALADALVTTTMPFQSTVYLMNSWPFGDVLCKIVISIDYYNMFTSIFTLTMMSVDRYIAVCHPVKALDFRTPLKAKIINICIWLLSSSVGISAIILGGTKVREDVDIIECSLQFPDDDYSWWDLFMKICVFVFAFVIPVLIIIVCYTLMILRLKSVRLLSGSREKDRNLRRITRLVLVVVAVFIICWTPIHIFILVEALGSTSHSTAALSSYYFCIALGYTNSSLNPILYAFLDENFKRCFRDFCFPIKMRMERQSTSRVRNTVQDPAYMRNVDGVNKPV

[5] = species on record: Rattus norvegicus; test: Selectivity ratio of Ki for delta opioid receptor in Sprague-Dawley rat brain to Ki for mu opioid receptor in Sprague-Dawley rat brain
[6] = test system: Rattus norvegicus; test: Antinociceptive activity in sc dosed Sprague-Dawley rat assessed as thermal-stimulus-induced tail flick latency after 100 mins; type: functional
How it was run: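 Male Sprague–Dawley rats (180–200 g) habituated the day before. Radiant-heat IR on lower third of tail. Basal latency 3–4 s, mean of three readings 5 min apart. Cut-off 10 s. Compound given sc, and latencies read at 20, 40, 60, 80 and 100 min. Blinded. ED50 from linear regression of dose–effect, with 95% confidence limits.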

[7] = target: T1, Mu-type opioid receptor (Homo sapiens, UniProt P35372); test: Agonist activity at mu opioid expressed in HEK293 cells assessed as inhibition of forskolin-stimulated cAMP accumulation at 1 pM to 10 uM relative to control; type: functional, cell-based
T1 sequence (P35372 whole entry): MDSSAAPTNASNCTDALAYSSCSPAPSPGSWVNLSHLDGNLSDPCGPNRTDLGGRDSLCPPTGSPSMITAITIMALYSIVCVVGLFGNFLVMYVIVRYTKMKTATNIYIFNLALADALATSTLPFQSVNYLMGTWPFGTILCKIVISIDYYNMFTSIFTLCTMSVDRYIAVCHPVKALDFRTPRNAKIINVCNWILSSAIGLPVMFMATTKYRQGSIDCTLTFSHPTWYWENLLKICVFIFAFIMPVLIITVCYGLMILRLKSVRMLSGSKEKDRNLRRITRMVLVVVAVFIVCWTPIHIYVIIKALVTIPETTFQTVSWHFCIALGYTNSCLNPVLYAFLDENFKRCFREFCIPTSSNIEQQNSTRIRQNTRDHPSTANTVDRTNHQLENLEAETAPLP

[8] = target: T1, Mu-type opioid receptor; test: Agonist activity at mu opioid expressed in HEK293 cells assessed as inhibition of forskolin-stimulated cAMP accumulation; type: functional, cell-based
[9] = target: T2, Delta-type opioid receptor (Homo sapiens, UniProt P41143); test: Agonist activity at delta opioid expressed in HEK293 cells assessed as inhibition of forskolin-stimulated cAMP accumulation at 1 pM to 10 uM relative to control; type: functional, cell-based
T2 sequence (P41143 whole entry): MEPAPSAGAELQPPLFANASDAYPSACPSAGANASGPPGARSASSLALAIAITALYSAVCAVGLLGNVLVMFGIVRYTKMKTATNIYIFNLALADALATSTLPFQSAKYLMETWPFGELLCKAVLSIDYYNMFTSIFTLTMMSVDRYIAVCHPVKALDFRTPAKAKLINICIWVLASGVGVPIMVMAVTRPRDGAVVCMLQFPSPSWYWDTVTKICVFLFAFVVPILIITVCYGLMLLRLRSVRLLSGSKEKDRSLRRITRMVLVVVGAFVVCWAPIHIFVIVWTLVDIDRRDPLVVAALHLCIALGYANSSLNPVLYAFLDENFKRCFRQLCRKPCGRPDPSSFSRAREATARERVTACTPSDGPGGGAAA

[10] = target: T2, Delta-type opioid receptor; test: Agonist activity at delta opioid expressed in HEK293 cells assessed as inhibition of forskolin-stimulated cAMP accumulation; type: functional, cell-based

Chain of Mu-type opioid receptor (Rattus norvegicus, UniProt P33535) (P33535 whole entry): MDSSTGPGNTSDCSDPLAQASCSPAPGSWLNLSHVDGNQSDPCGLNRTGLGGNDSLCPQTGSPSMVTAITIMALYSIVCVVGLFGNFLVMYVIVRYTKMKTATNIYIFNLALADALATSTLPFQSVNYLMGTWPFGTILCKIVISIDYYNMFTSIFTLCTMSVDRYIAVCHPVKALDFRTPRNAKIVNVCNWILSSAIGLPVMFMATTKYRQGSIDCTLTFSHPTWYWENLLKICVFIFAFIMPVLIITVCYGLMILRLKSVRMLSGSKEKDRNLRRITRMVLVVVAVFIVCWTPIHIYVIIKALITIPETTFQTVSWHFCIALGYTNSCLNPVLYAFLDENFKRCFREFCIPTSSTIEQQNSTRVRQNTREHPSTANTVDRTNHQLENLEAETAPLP

SMILES | Ki [1] [nM] | Ratio Ki [2] | Ki [3] [nM] | Ki [4] [nM] | Ratio Ki [5] | ED50 [6] [mg/kg] | Imax [7] [%] | IC50 [8] [nM] | Imax [9] [%] | IC50 [10] [nM]
C[C@H]1CN(CC(=O)NC2CCCCC2)[C@@H]2Cc3ccc(O)cc3[C@]1(C)C2 | 2930 | 0.2 | > 5000 | 612 | > 1.7 |  |  |  |  | 
C[C@H]1CN(CCC(=O)NCc2ccccc2)[C@@H]2Cc3ccc(O)cc3[C@]1(C)C2 | 105 | 2.2 | > 5000 | 237 | > 47.6 |  |  |  |  | 
C[C@H]1CN(CCC(=O)NCC2CCCCC2)[C@@H]2Cc3ccc(O)cc3[C@]1(C)C2 | 107 | 1.2 | > 5000 | 134 | > 46.7 |  |  |  |  | 
C[C@H]1CN(CC(=O)Nc2ccccc2)[C@@H]2Cc3ccc(O)cc3[C@]1(C)C2 | 722 | > 6.9 | > 5000 | > 5000 | > 6.9 |  |  |  |  | 
CCN(C(=O)CN1C[C@H](C)[C@@]2(C)C[C@H]1Cc1ccc(O)cc12)c1ccccc1 | 1120 | 0.29 | > 5000 | 335 | > 4.4 |  |  |  |  | 
C[C@H]1CN(CCC(=O)N(C)c2ccccc2)[C@@H]2Cc3ccc(O)cc3[C@]1(C)C2 | 65 | 4 | > 5000 | 261 | > 76.9 |  |  |  |  | 
C[C@H]1CN(CC(=O)N(C)c2ccccc2)[C@@H]2Cc3ccc(O)cc3[C@]1(C)C2 | 1370 | 0.24 | > 5000 | 339 | > 3.6 |  |  |  |  | 
CN1CC[C@]23c4c5ccc(O)c4O[C@H]2[C@@H](O)C=C[C@H]3[C@H]1C5 [MORPHINE] |  |  |  |  |  | 2.7 |  |  |  | 
C[C@@H](NC(=O)[C@@H](N)Cc1ccc(O)cc1)C(=O)NCC(=O)N(C)[C@@H](Cc1ccccc1)C(=O)NCCO [DAMGO] |  |  | 2670 | > 5000 |  |  |  |  |  | 
C[C@H]1CN(CCC(=O)Nc2ccccc2)[C@@H]2Cc3ccc(O)cc3[C@]1(C)C2 | 0.83 | 132 | 29.1 | 110 | 33.8 | 2.03 | 73 | 4.8 | 83 | 12
CCN(C(=O)CCN1C[C@H](C)[C@@]2(C)C[C@H]1Cc1ccc(O)cc12)c1ccccc1 | 136 | 0.51 | > 5000 | 70 | > 36.7 |  |  |  |  | 
C[C@H]1CN(CCC(=O)NC2CCCCC2)[C@@H]2Cc3ccc(O)cc3[C@]1(C)C2 | 56 | 8.9 | > 5000 | 501 | > 89.2 |  |  |  |  | 
C[C@H]1CN(CCC(=O)NC(C)(C)C)[C@@H]2Cc3ccc(O)cc3[C@]1(C)C2 | 372 | 1.1 | > 5000 | 422 | > 13.4 |  |  |  |  | 
